Assay results: article PMC2861555 (International journal of radiation biology, 2009)
Read-outs that look alike come from different tables or passages of the source. Marks after values point to notes of the source that are not given here.

Key:
rats = settings: rats; ref Bergeron et al., 1993; cited from earlier work
[1] = format: in vivo, rat; settings: for Bile/Urine (%): bile share of U excretion / Bile/Urine (%): urine share of U excretion / % Administered Dose Excreted: 24 h; for Reduction (%) of renal uranium vs control / reduction of bone actinide content vs control: 24 h post-metal; for % Administered Dose Excreted: bile + urine; for Renal Conc.: kidneys removed 24 h post-metal; for Kidney U Conc. / Liver U Conc. / Lung U Conc. / Spleen U Conc. / Bone (femur) U Conc.: tissue 24 h post-metal; for Bone (femur) U Conc.: bone + bone marrow; for reduction of bone actinide content vs control: femur
[2] = Multiple dose chelator administration in non-bile duct-cannulated; format: in vivo, rat; settings: for % Administered Dose Excreted / Total U Excretion: urine + feces
Outline: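 Intact rats got uranyl acetate 1 mg U kg−1 s.c. (left flank), then test compound or DTPA 300 µmol kg−1 s.c. (right flank) immediately and at 24-h intervals (4 doses). Rats were caged singly with chow and water ad libitum. Urine and feces were collected every 24 h. Kidneys and other tissues were taken 24 h after the last dose. Uranium was measured by ICP-MS in triplicate; data are mean ± SEM.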

[3] = 24 h after last of 4 daily s.c. doses of 300 µmol kg^−1
[4] = Day 1, 300 µmol kg^−1 s.c. daily x 4
[5] = Day 2, 300 µmol kg^−1 s.c. daily x 4
[6] = Day 3, 300 µmol kg^−1 s.c. daily x 4
[7] = Day 4, 300 µmol kg^−1 s.c. daily x 4

## C[C@]1(C(=O)O)CSC(c2ncccc2O)=N1 [DFT, (S)-4,5-dihydro-2-(3-hydroxy-2-pyridinyl)-4-methyl-4-thiazolecarboxylic acid, reference compound]
rats
  nephrotoxicity: severe nephrotoxicity

## COc1ccc(C2=N[C@@](C)(C(=O)O)CS2)c(O)c1 [compound 7, (S)-4'-(CH3O)-DADFT]
[1]; single dose 150 µmol kg^−1 SC
  Bile/Urine (%): bile share of U excretion: 62%
  Bile/Urine (%): urine share of U excretion: 38%
  Reduction (%) of renal uranium vs control: 77%
  % Administered Dose Excreted: 24.8%
  Renal Conc.: 19 ± 4 ^b µg g^−1
  Kidney U Conc.: 19 ± 4 ^b µg g^−1
  Liver U Conc.: 11.3 ± 3.2 µg/g
  Lung U Conc.: 0.28 ± 0.04 ^c µg g^−1
  Spleen U Conc.: 0.39 ± 0.08 ^c µg g^−1
  Bone (femur) U Conc.: 2.9 ± 0.9 µg/g
[1]; single dose 150 µmol kg^−1 SC, listed as C00017
  Liver U Conc.: 11.3 ± 3.2 ^c µg g^−1
[1]; single dose 300 µmol kg^−1 PO
  Bile/Urine (%): bile share of U excretion: 89%
  Bile/Urine (%): urine share of U excretion: 11%
  Reduction (%) of renal uranium vs control: 94%
  % Administered Dose Excreted: 26.5%
  Renal Conc.: 5 ± 3 ^b µg g^−1
  Kidney U Conc.: 5 ± 3 ^b µg g^−1
  Liver U Conc.: 5.1 ± 1.7 ^c µg g^−1
  Lung U Conc.: 0.30 ± 0.10 ^c µg g^−1
  Spleen U Conc.: 0.49 ± 0.44 µg/g
  Bone (femur) U Conc.: 1.7 ± 0.9 ^b µg g^−1
[1]; single dose 300 µmol kg^−1 SC
  Bile/Urine (%): bile share of U excretion: 92%
  Bile/Urine (%): urine share of U excretion: 8%
  Reduction (%) of renal uranium vs control: 90%
  % Administered Dose Excreted: 33.9%
  Renal Conc.: 8 ± 2 ^b µg g^−1
  Kidney U Conc.: 8 ± 2 ^b µg g^−1
  Liver U Conc.: 8.1 ± 2.4 ^c µg g^−1
  Lung U Conc.: 0.61 ± 0.13 ^c µg g^−1
  Spleen U Conc.: 0.67 ± 0.18 ^c µg g^−1
  Bone (femur) U Conc.: 1.8 ± 0.6 ^b µg g^−1
[1]; single dose 300 µmol kg^−1 p.o.
  reduction of bone actinide content vs control: ≥ 50%
[1]; single dose 300 µmol kg^−1 s.c.
  reduction of bone actinide content vs control: ≥ 50%

## COc1ccc(C2=N[C@@H](C(=O)O)CS2)c(O)c1 [compound 3, (S)-2-(2-hydroxy-4-methoxyphenyl)-4,5-dihydro-4-thiazolecarboxylic acid]
[1]; single dose 150 µmol kg^−1 SC
  Bile/Urine (%): bile share of U excretion: 37%
  Bile/Urine (%): urine share of U excretion: 63%
  Reduction (%) of renal uranium vs control: 40%
  % Administered Dose Excreted: 23.8%
  Renal Conc.: 51 ± 22 ^b µg g^−1
  Kidney U Conc.: 51 ± 22 ^b µg g^−1
  Liver U Conc.: 9.0 ± 4.0 ^c µg g^−1
  Lung U Conc.: 0.32 ± 0.09 ^c µg g^−1
  Spleen U Conc.: 0.48 ± 0.09 ^c µg g^−1
  Bone (femur) U Conc.: 4.1 ± 1.6 µg/g
[1]; single dose 300 µmol kg^−1 PO
  Bile/Urine (%): bile share of U excretion: 85%
  Bile/Urine (%): urine share of U excretion: 15%
  Reduction (%) of renal uranium vs control: 73%
  % Administered Dose Excreted: 26.0%
  Renal Conc.: 23 ± 11 ^b µg g^−1
  Kidney U Conc.: 23 ± 11 ^b µg g^−1
  Liver U Conc.: 2.5 ± 0.8 ^c µg g^−1
  Lung U Conc.: 0.28 ± 0.10 ^c µg g^−1
  Spleen U Conc.: 0.29 ± 0.07 ^c µg g^−1
  Bone (femur) U Conc.: 3.1 ± 1.3 µg/g
[1]; single dose 300 µmol kg^−1 SC
  Bile/Urine (%): bile share of U excretion: 77%
  Bile/Urine (%): urine share of U excretion: 23%
  Reduction (%) of renal uranium vs control: 60%
  % Administered Dose Excreted: 32.7%
  Renal Conc.: 34 ± 5 ^b µg g^−1
  Kidney U Conc.: 34 ± 5 ^b µg g^−1
  Liver U Conc.: 6.6 ± 1.2 ^c µg g^−1
  Lung U Conc.: 0.32 ± 0.02 ^c µg g^−1
  Spleen U Conc.: 0.39 ± 0.07 ^c µg g^−1
  Bone (femur) U Conc.: 3.0 ± 1.5 µg/g

## O=C(O)CN(CCN(CC(=O)O)CC(=O)O)CCN(CC(=O)O)CC(=O)O [DTPA, Diethylenetriaminepentaacetic acid, reference compound]
[1]; route of actinide excretion, dose and route of chelator not stated at this place
  renal share of actinide excretion: 100%
[1]; single dose 150 µmol kg^−1 SC
  Bile/Urine (%): bile share of U excretion: 2%
  Bile/Urine (%): urine share of U excretion: 98%
  Reduction (%) of renal uranium vs control: 44%
  % Administered Dose Excreted: 27.6%
  Renal Conc.: 47 ± 9 ^b µg g^−1
  Kidney U Conc.: 47 ± 9 ^b µg g^−1
  Liver U Conc.: 0.1 ± 0.0 ^b µg g^−1
  Lung U Conc.: 0.07 ± 0.01 ^b µg g^−1
  Spleen U Conc.: 0.15 ± 0.05 ^b µg g^−1
  Bone (femur) U Conc.: 3.1 ± 1.1 µg/g
[1]; single dose 300 µmol kg^−1 PO
  Bile/Urine (%): bile share of U excretion: 0%
  Bile/Urine (%): urine share of U excretion: 100%
  Reduction (%) of renal uranium vs control: 36%
  % Administered Dose Excreted: 21.2%
  Renal Conc.: 54 ± 11 ^b µg g^−1
  Kidney U Conc.: 54 ± 11 ^b µg g^−1
  Liver U Conc.: 0.2 ± 0.0 µg/g
  Lung U Conc.: 0.10 ± 0.02 ^b µg g^−1
  Spleen U Conc.: 0.13 ± 0.03 ^b µg g^−1
  Bone (femur) U Conc.: 4.3 ± 1.3 µg/g
[2]; [3]
  Reduction (%) of renal uranium vs control: 39%
  Renal Conc.: 19 ± 2 ^c µg g^−1
[2]; [4]
  Fecal U Excretion: 30 ± 19 µg/kg
  % Administered Dose Excreted: 41.0%
  Total U Excretion: 410 ± 56 µg/kg
[2]; Day 1, 300 µmol kg^−1 s.c. daily x 4, first dose immediately post-U
  Urine U Excretion: 380 ± 55 µg/kg
[2]; [5]
  Fecal U Excretion: 13 ± 9 µg/kg
  Urine U Excretion: 43 ± 11 µg/kg
  % Administered Dose Excreted: 5.6%
  Total U Excretion: 56 ± 16 ^c µg kg^−1
[2]; [6]
  Fecal U Excretion: 13 ± 5 µg/kg
  Urine U Excretion: 29 ± 6 µg/kg
  % Administered Dose Excreted: 4.2%
  Total U Excretion: 42 ± 5 µg/kg
[2]; [7]
  Fecal U Excretion: 9 ± 5 µg/kg
  Urine U Excretion: 14 ± 3 µg/kg
  % Administered Dose Excreted: 2.3%
  Total U Excretion: 23 ± 3 µg/kg
[2]; cumulative over 4 days, 300 µmol kg^−1 s.c. daily x 4
  administered dose of uranium excreted at the end of four days (urine + feces): 53%
